Measured values from ChEMBL document CHEMBL4177771, “Endoplasmic Reticulum-Localized Two-Photon-Absorbing Boron Dipyrromethenes as Advanced Photosensitizers for Photodynamic Therapy” (J Med Chem, 2018).

What was measured:
[1] = Drug uptake in lysosome of human HepG2 cells at 4 uM after 4 hrs by […]-based confocal microscopic method; type: ADME, subcellular; conditions: hepg2, 4 h
[2] = Drug uptake in mitochondria of human HeLa cells at 4 uM after 4 hrs by Mito-tracker green-based confocal microscopic method; type: ADME
In short: (§1)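 Cells on glass-bottom dishes given 2 μM for 2 h or 4 μM for 4 h at 37 °C. After PBS washes, stained in HBSS with 0.2 μM ER-tracker or Mito-tracker green for 15 min at 37 °C. Confocal imaging: trackers excited at 488 nm, emission 500–570 nm; BODIPY excited at 633 nm, emission 650–760 nm.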

[3] = Drug uptake in mitochondria of human HepG2 cells at 4 uM after 4 hrs by Mito-tracker green-based confocal microscopic method; type: ADME; conditions: hepg2, 4 h; in short: as §1
[4] = Drug uptake in endoplasmic reticulum of human HeLa cells at 4 uM after 4 hrs by ER-tracker green-based confocal microscopic method; type: ADME, subcellular; in short: as §1
[5] = Drug uptake in lysosome of human HeLa cells at 4 uM after 4 hrs by […]-based confocal microscopic method; type: ADME, subcellular
[6] = Drug uptake in endoplasmic reticulum of human HepG2 cells at 4 uM after 4 hrs by ER-tracker green-based confocal microscopic method; type: ADME, subcellular; conditions: hepg2, 4 h; in short: as §1
[7] = Drug uptake in endoplasmic reticulum of human HepG2 cells at 2 uM after 2 hrs by ER-tracker green-based confocal microscopic method; type: ADME, subcellular; conditions: hepg2, 2 h; in short: as §1
[8] = Drug uptake in lysosome of human HeLa cells at 2 uM after 2 hrs by […]-based confocal microscopic method; type: ADME, subcellular
[9] = Drug uptake in endoplasmic reticulum of human HeLa cells at 2 uM after 2 hrs by ER-tracker green-based confocal microscopic method; type: ADME, subcellular; in short: as §1
[10] = Drug uptake in mitochondria of human HepG2 cells at 2 uM after 2 hrs by Mito-tracker green-based confocal microscopic method; type: ADME; conditions: hepg2, 2 h; in short: as §1
[11] = Drug uptake in mitochondria of human HeLa cells at 2 uM after 2 hrs by Mito-tracker green-based confocal microscopic method; type: ADME; in short: as §1
[12] = Drug uptake in lysosome of human HepG2 cells at 2 uM after 2 hrs by […]-based confocal microscopic method; type: ADME, subcellular; conditions: hepg2, 2 h

Measured: Drug uptake

CCOC(=O)COc1ccc(C2=C3C(C)=C(Br)C(/C=C/c4ccc5c(c4)c4ccccc4n5CCOCCOCCOC)=[N+]3[B-](F)(F)n3c(/C=C/c4ccc5c(c4)c4ccccc4n5CCOCCOCCOC)c(Br)c(C)c32)cc1
Not Active: [1] | [2] | [3] | [4] | [5] | [6]

CCOC(=O)COc1ccc(C2=C3C(C)=C(Br)C(/C=C/c4ccc(OCCOCCOCCOC)cc4)=[N+]3[B-](F)(F)n3c(/C=C/c4ccc(OCCOCCOCCOC)cc4)c(Br)c(C)c32)cc1
Not Active: [7] | [8] | [9] | [10] | [11] | [12]
